Reference: ChEMBL document CHEMBL3393029, “Preactivated oxazaphosphorines designed for isophosphoramide mustard delivery as bulk form or nanoassemblies: synthesis and proof of concept” (J Med Chem, 2015)

What was measured:
A673 [1] = test: Cytotoxicity against human A673 cells after 72 hrs by MTS assay; format: functional, cell-based; conditions: A673, 72 h
Method in brief: (§1)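 Human Ewing sarcoma A673 and rhabdomyosarcoma RMS-1 cells were grown in DMEM or RPMI with 10% FCS, penicillin and streptomycin at 37 °C under 5% CO2. […] MTS was then added for 2–5 h and absorbance read at 490 nm. Six replicates per concentration; IC50 versus untreated cells.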

[2] = Cytotoxicity against human RMS1 cells after 72 hrs by MTS assay; format: functional, cell-based; conditions: RMS1, 72 h; method in brief: as §1
Plasma [3] = test: Drug metabolism in mouse plasma assessed as 4-HO-IFO release measured after 2 hrs by HPLC-MS/MS method; format: ADME, cell-free
Method in brief: (§2)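 Prodrugs, from acetonitrile stocks as bulk form or nano-assemblies, were incubated in mouse plasma at 37 °C for up to 24 h. 4-HO-IFO was trapped as its semicarbazone with semicarbazide (2 M in pH 7.4 buffer). It was quantified alongside the parent by isocratic C18 HPLC-ESI(+)-MS/MS with MRM, using hexamethyl phosphoramide as internal standard, over 50–5000 ng/mL. Results are given in ng/mL.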

Plasma [4] = test: Drug metabolism in mouse plasma assessed as 4-HO-IFO level measured after 2 hrs by HPLC-MS/MS method; format: ADME, cell-free; method in brief: as §2
Plasma [5] = test: Drug metabolism in mouse plasma assessed as 4-HO-IFO level measured after 6 hrs by HPLC-MS/MS method; format: ADME, cell-free; method in brief: as §2
KB = test: Cytotoxicity against human KB cells; format: functional, cell-based
Method in brief: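 KB3.1 was one of 12 human lines tested with nano-assembly formulations. Cells were seeded, then exposed after 24 h to 0.1–200 µM in DMEM or RPMI with 10% FBS at 37 °C and 5% CO2 for 72 h. MTS was read at 490 nm after 2–5 h. Six replicates per concentration; IC50 relative to untreated cells.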

A673 [6] = test: Cytotoxicity against human A673 cells after 96 hrs by MTS assay; format: functional, cell-based; conditions: A673, 96 h; method in brief: as §1
[7] = Cytotoxicity against human RMS1 cells after 96 hrs by MTS assay; format: functional, cell-based; conditions: RMS1, 96 h; method in brief: as §1
Plasma [8] = test: Drug metabolism in mouse plasma assessed as 4-HO-IFO release measured after 0.5 hrs by HPLC-MS/MS method; format: ADME, cell-free; method in brief: as §2
Plasma [9] = test: Drug metabolism in mouse plasma assessed as 4-HO-IFO level measured after 2 to 24 hrs by HPLC-MS/MS method; format: ADME, cell-free; method in brief: as §2
Plasma [10] = test: Drug metabolism in mouse plasma assessed as 4-HO-IFO release measured after 4 hrs by HPLC-MS/MS method; format: ADME, cell-free; method in brief: as §2

| SMILES | IC50 (A673 [1]) | IC50 [2] | Drug metabolism (Plasma [4]) | Stability (Plasma [9]) | also measured |
| --- | --- | --- | --- | --- | --- |
| COC1CCOP(=O)(NCCCl)N1CCCl (mixture of isomers) | 1.5 µM | 3.8 µM | metabolite_detected |  | Drug metabolism (Plasma [3]): 1250 ng/mL; Drug metabolism (Plasma [5]): metabolite_detected |
| CCCCCOC1CCOP(=O)(NCCCl)N1CCCl (mixture of isomers) | 17.7 µM | 5.3 µM |  |  |  |
| CO[C@@H]1CCOP(=O)(NCCCl)N1CCCl (some centres not stated) |  |  |  |  | IC50 (KB): 20 µM |
| CC(C)CCCC(C)CCOC1CCOP(=O)(NCCCl)N1CCCl (configuration not stated) |  |  | metabolite_detected | Stable | IC50 (A673 [6]): 24.5 µM; IC50 [7]: 11.3 µM; Drug metabolism (Plasma [8]): 200 ng/mL |
| CO[C@H]1CCOP(=O)(NCCCl)N1CCCl (some centres not stated) |  |  |  |  | IC50 (KB): 22 µM |
| CC(C)=CCC/C(C)=C/CC/C(C)=C/COC1CCOP(=O)(NCCCl)N1CCCl (mixture of isomers) |  |  | metabolite_detected | Stable | Drug metabolism (Plasma [8]): 700 ng/mL |
| CC(C)=CCC/C(C)=C/COC1CCOP(=O)(NCCCl)N1CCCl (mixture of isomers) | 25.3 µM | 9.3 µM | metabolite_detected | Stable | Drug metabolism (Plasma [10]): 350 ng/mL |
